pIC50: −log10 of the molar value. Activity calls are given as the source filed them. The calls are words filed in the database; no cut-off is given here.
biological target: T1, Delta-type opioid receptor (Homo sapiens, UniProt P41143); experiment: Inverse agonist activity at human cloned delta opioid receptor expressed in CHO cells assessed as […] [35S]GTP-gamma-S binding in presence of 1 uM GDP relative to control; format: functional, cell-based; design: scale not given: the % may be the effect or the level left
T1 sequence (P41143 whole entry): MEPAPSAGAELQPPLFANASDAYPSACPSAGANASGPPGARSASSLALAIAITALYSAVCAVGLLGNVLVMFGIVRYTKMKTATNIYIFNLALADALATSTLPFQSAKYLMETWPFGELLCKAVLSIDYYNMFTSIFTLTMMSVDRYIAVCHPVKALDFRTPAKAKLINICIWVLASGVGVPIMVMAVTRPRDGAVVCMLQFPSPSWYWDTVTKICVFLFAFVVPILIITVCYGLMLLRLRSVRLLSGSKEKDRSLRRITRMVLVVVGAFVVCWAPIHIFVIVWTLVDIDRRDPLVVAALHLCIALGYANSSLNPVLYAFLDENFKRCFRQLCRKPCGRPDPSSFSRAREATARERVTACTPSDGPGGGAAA

SMILES	Activity
C[C@H]1CN(CCOc2ccccc2)[C@@H]2C[C@@H](NC(=O)C(C)(C)c3ccccc3)C[C@@]1(c1cccc(O)c1)C2	83%
C[C@H]1CN(CCCc2ccccc2)[C@@H]2C[C@@H](NC(=O)C3(c4cccs4)CCCC3)C[C@@]1(c1cccc(O)c1)C2	54%
Cc1ccccc1/C=C/CN1C[C@H](C)[C@@]2(c3cccc(O)c3)C[C@H](NC(=O)C3(c4ccccc4)CCCC3)C[C@@H]1C2	70%

Results, then the compound that gave them:

Activity	SMILES
72%	COc1ccc(C2(C(=O)N[C@@H]3C[C@@H]4C[C@](c5cccc(O)c5)(C3)[C@@H](C)CN4CCCc3ccccc3)CCCC2)cc1
86%	C[C@H]1CN(CCCc2ccccc2)[C@@H]2C[C@@H](NC(=O)C3(c4ccsc4)CCCC3)C[C@@]1(c1cccc(O)c1)C2

biological target: Mu-type opioid receptor (Homo sapiens) (UniProt P35372); experiment: Antagonist activity at human cloned mu opioid receptor expressed in CHO cells assessed as inhibition of DAMGO-stimulated [35S]GTP-gamma-S binding in presence of 10 uM GDP; format: functional, cell-based
Method in brief: (§1)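 Membranes of CHO cells expressing cloned human receptor (0.4-0.6 pmol/mg), 20-40 µg protein, with 0.5 nM [³⁵S]GTPγS, 10 µM GDP final, 1% DMSO, in 20 mM Hepes pH 7.4, 100 mM NaCl, 10 mM MgCl₂; 1 h room temperature. Agonist curves (seven concentrations, 0.32-32 000 nM) ± one test concentration (µ 3-300, δ 1-50, κ 50-300 nM). Filtration over GF/B, scintillation counting; Ke as mean ± SE, ≥3 experiments.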

Mu-type opioid receptor (Homo sapiens), sequence (P35372 whole entry): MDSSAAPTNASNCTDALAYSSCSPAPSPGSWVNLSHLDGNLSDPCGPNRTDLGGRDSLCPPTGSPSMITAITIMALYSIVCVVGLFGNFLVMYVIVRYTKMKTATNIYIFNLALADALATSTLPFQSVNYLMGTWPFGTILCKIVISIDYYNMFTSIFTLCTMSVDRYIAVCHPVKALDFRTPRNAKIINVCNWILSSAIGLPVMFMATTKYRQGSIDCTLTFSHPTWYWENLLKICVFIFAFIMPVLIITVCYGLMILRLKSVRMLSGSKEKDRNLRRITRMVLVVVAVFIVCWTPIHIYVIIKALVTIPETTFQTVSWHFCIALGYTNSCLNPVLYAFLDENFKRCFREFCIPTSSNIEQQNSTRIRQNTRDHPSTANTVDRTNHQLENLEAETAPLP

SMILES	Ke
C[C@H]1CN(CCOc2ccccc2)[C@@H]2C[C@@H](NC(=O)C(C)(C)c3ccccc3)C[C@@]1(c1cccc(O)c1)C2	11.4 nM
C[C@H]1CN(CCCc2ccccc2)[C@@H]2C[C@@H](NC(=O)C3(c4cccs4)CCCC3)C[C@@]1(c1cccc(O)c1)C2	2.19 nM
Cc1ccccc1/C=C/CN1C[C@H](C)[C@@]2(c3cccc(O)c3)C[C@H](NC(=O)C3(c4ccccc4)CCCC3)C[C@@H]1C2	2.51 nM

More lines, now with the values ahead:

Ke	SMILES
12 nM	COc1ccc(C2(C(=O)N[C@@H]3C[C@@H]4C[C@](c5cccc(O)c5)(C3)[C@@H](C)CN4CCCc3ccccc3)CCCC2)cc1
2.07 nM	C[C@H]1CN(CCCc2ccccc2)[C@@H]2C[C@@H](NC(=O)C3(c4ccsc4)CCCC3)C[C@@]1(c1cccc(O)c1)C2

biological target: T1, Delta-type opioid receptor; experiment: Antagonist activity at human cloned delta opioid receptor expressed in CHO cells assessed as inhibition of DPDPE-stimulated [35S]GTP-gamma-S binding in presence of 10 uM GDP; format: functional, cell-based; method in brief: as §1

SMILES	Ke
C[C@H]1CN(CCOc2ccccc2)[C@@H]2C[C@@H](NC(=O)C(C)(C)c3ccccc3)C[C@@]1(c1cccc(O)c1)C2	0.87 nM
C[C@H]1CN(CCCc2ccccc2)[C@@H]2C[C@@H](NC(=O)C3(c4cccs4)CCCC3)C[C@@]1(c1cccc(O)c1)C2	0.31 nM
Cc1ccccc1/C=C/CN1C[C@H](C)[C@@]2(c3cccc(O)c3)C[C@H](NC(=O)C3(c4ccccc4)CCCC3)C[C@@H]1C2	0.33 nM

Continued, values first:

Ke	SMILES
0.67 nM	COc1ccc(C2(C(=O)N[C@@H]3C[C@@H]4C[C@](c5cccc(O)c5)(C3)[C@@H](C)CN4CCCc3ccccc3)CCCC2)cc1
0.24 nM	C[C@H]1CN(CCCc2ccccc2)[C@@H]2C[C@@H](NC(=O)C3(c4ccsc4)CCCC3)C[C@@]1(c1cccc(O)c1)C2

biological target: Kappa-type opioid receptor (Homo sapiens) (UniProt P41145); experiment: Antagonist activity at human cloned kappa opioid receptor expressed in CHO cells assessed as inhibition of U69593-stimulated [35S]GTPgammaS binding in presence of 10 uM GDP; format: functional, cell-based; method in brief: as §1
Sequence (P41145 whole entry): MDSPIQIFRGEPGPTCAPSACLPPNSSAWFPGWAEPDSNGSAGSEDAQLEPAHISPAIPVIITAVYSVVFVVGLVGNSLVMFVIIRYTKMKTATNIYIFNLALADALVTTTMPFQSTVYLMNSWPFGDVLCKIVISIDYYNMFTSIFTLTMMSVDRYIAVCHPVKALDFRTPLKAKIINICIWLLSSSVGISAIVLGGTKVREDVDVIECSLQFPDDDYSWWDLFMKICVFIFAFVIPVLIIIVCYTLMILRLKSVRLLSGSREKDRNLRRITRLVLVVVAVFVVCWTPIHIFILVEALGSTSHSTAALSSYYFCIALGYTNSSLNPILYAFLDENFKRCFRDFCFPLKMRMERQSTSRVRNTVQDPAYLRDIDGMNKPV

SMILES	Ke
C[C@H]1CN(CCOc2ccccc2)[C@@H]2C[C@@H](NC(=O)C(C)(C)c3ccccc3)C[C@@]1(c1cccc(O)c1)C2	96.3 nM
C[C@H]1CN(CCCc2ccccc2)[C@@H]2C[C@@H](NC(=O)C3(c4cccs4)CCCC3)C[C@@]1(c1cccc(O)c1)C2	24 nM
Cc1ccccc1/C=C/CN1C[C@H](C)[C@@]2(c3cccc(O)c3)C[C@H](NC(=O)C3(c4ccccc4)CCCC3)C[C@@H]1C2	5.6 nM

The next lines start with the values.

Ke	SMILES
2.43 nM	COc1ccc(C2(C(=O)N[C@@H]3C[C@@H]4C[C@](c5cccc(O)c5)(C3)[C@@H](C)CN4CCCc3ccccc3)CCCC2)cc1
7.77 nM	C[C@H]1CN(CCCc2ccccc2)[C@@H]2C[C@@H](NC(=O)C3(c4ccsc4)CCCC3)C[C@@]1(c1cccc(O)c1)C2

biological target: Opioid receptors; mu & delta (Homo sapiens) (UniProt P41143+P35372); experiment: Selectivity for human cloned delta opioid receptor over mu opioid receptor; format: protein assay
Method in brief: (§2)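 Ratios of Ke values from [³⁵S]GTPγS antagonism assays at cloned human µ, δ and κ receptors in CHO membranes, each run with 10 µM GDP final against DAMGO, DPDPE or U69593 agonist curves.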

Opioid receptors; mu & delta (Homo sapiens), sequence (P35372 whole entry, looked up): as the sequence (P35372 whole entry) above
Opioid receptors; mu & delta (Homo sapiens), sequence (P41143 whole entry, looked up): as the sequence (P41143 whole entry) above

SMILES	Ratio Ke
C[C@H]1CN(CCOc2ccccc2)[C@@H]2C[C@@H](NC(=O)C(C)(C)c3ccccc3)C[C@@]1(c1cccc(O)c1)C2	13
C[C@H]1CN(CCCc2ccccc2)[C@@H]2C[C@@H](NC(=O)C3(c4cccs4)CCCC3)C[C@@]1(c1cccc(O)c1)C2	7.1
Cc1ccccc1/C=C/CN1C[C@H](C)[C@@]2(c3cccc(O)c3)C[C@H](NC(=O)C3(c4ccccc4)CCCC3)C[C@@H]1C2	7.6

Continued, values first:

Ratio Ke	SMILES
18	COc1ccc(C2(C(=O)N[C@@H]3C[C@@H]4C[C@](c5cccc(O)c5)(C3)[C@@H](C)CN4CCCc3ccccc3)CCCC2)cc1
8.8	C[C@H]1CN(CCCc2ccccc2)[C@@H]2C[C@@H](NC(=O)C3(c4ccsc4)CCCC3)C[C@@]1(c1cccc(O)c1)C2

biological target: Opioid receptors; delta & kappa (Homo sapiens) (UniProt P41145+P41143); experiment: Selectivity for human cloned delta opioid receptor over kappa opioid receptor; format: protein assay; method in brief: as §2
Sequence (P41143 whole entry, looked up): as the sequence (P41143 whole entry) above
Sequence (P41145 whole entry, looked up): as the sequence (P41145 whole entry) above

SMILES	Ratio Ke
C[C@H]1CN(CCOc2ccccc2)[C@@H]2C[C@@H](NC(=O)C(C)(C)c3ccccc3)C[C@@]1(c1cccc(O)c1)C2	111
C[C@H]1CN(CCCc2ccccc2)[C@@H]2C[C@@H](NC(=O)C3(c4cccs4)CCCC3)C[C@@]1(c1cccc(O)c1)C2	77
Cc1ccccc1/C=C/CN1C[C@H](C)[C@@]2(c3cccc(O)c3)C[C@H](NC(=O)C3(c4ccccc4)CCCC3)C[C@@H]1C2	22

Other lines, results leading:

Ratio Ke	SMILES
3.6	COc1ccc(C2(C(=O)N[C@@H]3C[C@@H]4C[C@](c5cccc(O)c5)(C3)[C@@H](C)CN4CCCc3ccccc3)CCCC2)cc1
33	C[C@H]1CN(CCCc2ccccc2)[C@@H]2C[C@@H](NC(=O)C3(c4ccsc4)CCCC3)C[C@@]1(c1cccc(O)c1)C2

biological target: T1, Delta-type opioid receptor; experiment: Agonist activity at delta opioid receptor at 31.6 uM; format: functional

SMILES	Activity
C[C@H]1CN(CCOc2ccccc2)[C@@H]2C[C@@H](NC(=O)C(C)(C)c3ccccc3)C[C@@]1(c1cccc(O)c1)C2	inactive
C[C@H]1CN(CCCc2ccccc2)[C@@H]2C[C@@H](NC(=O)C3(c4cccs4)CCCC3)C[C@@]1(c1cccc(O)c1)C2	inactive
Cc1ccccc1/C=C/CN1C[C@H](C)[C@@]2(c3cccc(O)c3)C[C@H](NC(=O)C3(c4ccccc4)CCCC3)C[C@@H]1C2	inactive

Other lines, results leading:

Activity	SMILES
inactive	COc1ccc(C2(C(=O)N[C@@H]3C[C@@H]4C[C@](c5cccc(O)c5)(C3)[C@@H](C)CN4CCCc3ccccc3)CCCC2)cc1
inactive	C[C@H]1CN(CCCc2ccccc2)[C@@H]2C[C@@H](NC(=O)C3(c4ccsc4)CCCC3)C[C@@]1(c1cccc(O)c1)C2

biological target: Mu-type opioid receptor (Homo sapiens) (UniProt P35372); experiment: Intrinsic activity at mu opioid receptor in presence of 1 uM GDP; format: functional

SMILES	Activity
C[C@H]1CN(CCOc2ccccc2)[C@@H]2C[C@@H](NC(=O)C(C)(C)c3ccccc3)C[C@@]1(c1cccc(O)c1)C2	inactive
C[C@H]1CN(CCCc2ccccc2)[C@@H]2C[C@@H](NC(=O)C3(c4cccs4)CCCC3)C[C@@]1(c1cccc(O)c1)C2	inactive
Cc1ccccc1/C=C/CN1C[C@H](C)[C@@]2(c3cccc(O)c3)C[C@H](NC(=O)C3(c4ccccc4)CCCC3)C[C@@H]1C2	inactive

Further lines, results first:

Activity	SMILES
inactive	COc1ccc(C2(C(=O)N[C@@H]3C[C@@H]4C[C@](c5cccc(O)c5)(C3)[C@@H](C)CN4CCCc3ccccc3)CCCC2)cc1
inactive	C[C@H]1CN(CCCc2ccccc2)[C@@H]2C[C@@H](NC(=O)C3(c4ccsc4)CCCC3)C[C@@]1(c1cccc(O)c1)C2

biological target: Kappa-type opioid receptor (Homo sapiens) (UniProt P41145); experiment: Intrinsic activity at kappa opioid receptor in presence of 1 uM GDP; format: functional

SMILES	Activity
C[C@H]1CN(CCOc2ccccc2)[C@@H]2C[C@@H](NC(=O)C(C)(C)c3ccccc3)C[C@@]1(c1cccc(O)c1)C2	inactive
C[C@H]1CN(CCCc2ccccc2)[C@@H]2C[C@@H](NC(=O)C3(c4cccs4)CCCC3)C[C@@]1(c1cccc(O)c1)C2	inactive
Cc1ccccc1/C=C/CN1C[C@H](C)[C@@]2(c3cccc(O)c3)C[C@H](NC(=O)C3(c4ccccc4)CCCC3)C[C@@H]1C2	inactive

Further lines, results first:

Activity	SMILES
inactive	COc1ccc(C2(C(=O)N[C@@H]3C[C@@H]4C[C@](c5cccc(O)c5)(C3)[C@@H](C)CN4CCCc3ccccc3)CCCC2)cc1
inactive	C[C@H]1CN(CCCc2ccccc2)[C@@H]2C[C@@H](NC(=O)C3(c4ccsc4)CCCC3)C[C@@]1(c1cccc(O)c1)C2

biological target: T1, Delta-type opioid receptor; experiment: Inverse agonist activity at human cloned delta opioid receptor expressed in CHO cells assessed as […] [35S]GTP-gamma-S binding in presence of 1 uM GDP; format: functional, cell-based

SMILES	pIC50
C[C@H]1CN(CCOc2ccccc2)[C@@H]2C[C@@H](NC(=O)C(C)(C)c3ccccc3)C[C@@]1(c1cccc(O)c1)C2	8.85
C[C@H]1CN(CCCc2ccccc2)[C@@H]2C[C@@H](NC(=O)C3(c4cccs4)CCCC3)C[C@@]1(c1cccc(O)c1)C2	9.10
Cc1ccccc1/C=C/CN1C[C@H](C)[C@@]2(c3cccc(O)c3)C[C@H](NC(=O)C3(c4ccccc4)CCCC3)C[C@@H]1C2	9.30

Now those with a higher pIC50, led by results:

pIC50	SMILES
9.32	COc1ccc(C2(C(=O)N[C@@H]3C[C@@H]4C[C@](c5cccc(O)c5)(C3)[C@@H](C)CN4CCCc3ccccc3)CCCC2)cc1
9.35	C[C@H]1CN(CCCc2ccccc2)[C@@H]2C[C@@H](NC(=O)C3(c4ccsc4)CCCC3)C[C@@]1(c1cccc(O)c1)C2
